Assay results: paper PMC3382723 (The Journal of General Physiology, 2012)
Several values for one entry are separate records, joined by “and”; a condition that tells them apart may be missing. Equal values may be shown once. Read-outs that look alike come from different tables or passages of the source. Each block holds one compound with its values, some of them ahead of it.

Key:
[1] = target: heteromeric Kv7.2/7.3 channels (Homo sapiens, UniProt O43525+O43526); assay: DiC8-PI; type: cell-based
Summary of the method: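 CHO cells stably cotransfected with human Kv7.2 and Kv7.3. Patches at 22 ± 0.5°C were excised inside-out and held at 0 mV. Bath was 165 mM KCl, 5 mM HEPES, 10 mM EGTA, pH 7.2, with 0.1 µM ATPγS. The PI(4,5)P2 analog was given by piezo microperfusion, rising from 0.1 to 300 µM, 30 s–2 min per step. Popen was taken over the last 20 s, corrected for channel number, with control subtracted. 11–29 patches per concentration. Weighted two-component Hill fit, shared nH.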

[2] = system: concatenated Kv7.2-7.3 channels; assay: DiC8-PI; type: cell-based; conditions: n = 9-21
Summary of the method: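 HM1-CHO cells were transiently transfected with concatenated Kv7.2-7.3 cDNA plus an EGFP plasmid using Lipofectamine 2000. Inside-out patches at 0 mV and 22°C, in 165 mM KCl/HEPES/EGTA bath, pH 7.2, with 0.1 µM ATPγS. Stepwise PI(4,5)P2 analog, 0.1–300 µM, by fast perfusion. Popen was taken over the last 20 s and corrected for channel number. n = 9–21 patches per concentration.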

homomeric Kv7.2 channels [3] = target: T1, homomeric Kv7.2 channels (Homo sapiens, UniProt O43526); assay: DiC8-PI; type: cell-based; conditions: single-component Hill fit
T1 sequence (O43526 whole entry): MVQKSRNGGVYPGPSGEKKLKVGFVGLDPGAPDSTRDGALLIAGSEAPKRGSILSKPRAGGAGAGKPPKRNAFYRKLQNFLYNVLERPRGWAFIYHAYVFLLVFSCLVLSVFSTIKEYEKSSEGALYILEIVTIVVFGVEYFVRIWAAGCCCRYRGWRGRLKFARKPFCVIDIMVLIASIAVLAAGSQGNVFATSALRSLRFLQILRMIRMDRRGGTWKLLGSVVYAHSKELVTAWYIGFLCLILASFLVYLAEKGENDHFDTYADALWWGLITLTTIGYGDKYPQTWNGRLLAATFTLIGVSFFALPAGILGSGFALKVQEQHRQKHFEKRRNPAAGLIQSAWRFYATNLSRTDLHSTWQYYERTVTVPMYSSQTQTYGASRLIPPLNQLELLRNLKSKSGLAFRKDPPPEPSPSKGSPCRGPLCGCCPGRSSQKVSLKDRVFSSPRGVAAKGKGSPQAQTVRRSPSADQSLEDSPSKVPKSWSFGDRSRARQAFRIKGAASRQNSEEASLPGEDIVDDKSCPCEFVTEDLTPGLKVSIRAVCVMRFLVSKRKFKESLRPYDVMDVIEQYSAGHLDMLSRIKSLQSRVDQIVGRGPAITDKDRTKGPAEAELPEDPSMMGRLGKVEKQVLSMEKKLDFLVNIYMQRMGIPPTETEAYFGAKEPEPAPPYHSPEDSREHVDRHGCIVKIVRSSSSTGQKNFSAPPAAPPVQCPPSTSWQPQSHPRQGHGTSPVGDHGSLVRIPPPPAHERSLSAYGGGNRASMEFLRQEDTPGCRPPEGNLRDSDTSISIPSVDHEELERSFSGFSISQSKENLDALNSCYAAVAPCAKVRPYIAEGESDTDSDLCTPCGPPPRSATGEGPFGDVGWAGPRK
Summary of the method: (§1)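 HM1-CHO cells (human M1 receptor) were transiently transfected with human Kv7.2 or Kv7.3 A315T, plus EGFP. Excised inside-out patches were held at 0 mV, 22°C, with 0.1 µM ATPγS in the pH 7.2 KCl bath. The PI(4,5)P2 analog was applied in incremental concentrations. Popen was corrected for channel number. Single-component Hill fit. n = 7–19 patches (Kv7.2) and 7–15 patches (Kv7.3T).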

[4] = target: T2, homomeric Kv7.3^T (A315T) channels (Homo sapiens, UniProt O43525, A315T); assay: DiC8-PI; type: cell-based; conditions: single-component Hill fit
T2 sequence (O43525 1-872 A315T): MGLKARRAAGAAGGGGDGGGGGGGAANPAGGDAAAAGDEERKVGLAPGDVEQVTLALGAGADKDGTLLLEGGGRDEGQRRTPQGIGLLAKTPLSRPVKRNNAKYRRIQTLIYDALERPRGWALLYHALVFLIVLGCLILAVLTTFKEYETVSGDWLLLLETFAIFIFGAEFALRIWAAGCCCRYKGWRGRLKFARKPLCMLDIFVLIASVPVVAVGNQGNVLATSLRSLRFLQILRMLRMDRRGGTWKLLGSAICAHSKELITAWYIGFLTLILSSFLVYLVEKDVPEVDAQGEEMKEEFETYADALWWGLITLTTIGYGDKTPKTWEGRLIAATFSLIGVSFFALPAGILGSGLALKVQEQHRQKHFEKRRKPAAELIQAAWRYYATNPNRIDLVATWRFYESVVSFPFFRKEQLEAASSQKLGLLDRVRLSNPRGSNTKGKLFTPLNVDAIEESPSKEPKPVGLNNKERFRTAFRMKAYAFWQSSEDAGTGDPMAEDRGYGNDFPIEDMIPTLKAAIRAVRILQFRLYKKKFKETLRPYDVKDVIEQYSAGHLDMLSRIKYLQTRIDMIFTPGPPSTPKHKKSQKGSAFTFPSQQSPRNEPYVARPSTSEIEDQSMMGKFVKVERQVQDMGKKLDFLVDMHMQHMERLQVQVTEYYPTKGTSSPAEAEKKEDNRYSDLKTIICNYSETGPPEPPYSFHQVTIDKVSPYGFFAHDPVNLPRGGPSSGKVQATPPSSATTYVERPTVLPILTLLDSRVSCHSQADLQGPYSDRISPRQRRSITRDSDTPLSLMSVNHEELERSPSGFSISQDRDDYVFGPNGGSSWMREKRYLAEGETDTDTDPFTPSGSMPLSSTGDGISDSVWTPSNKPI
Summary of the method: as §1

[5] = target: heteromeric Kv7.2/Kv7.3(EEE) channels (Homo sapiens, UniProt O43525+O43526, K462E/K469E/R471E); assay: DiC8-PI; type: cell-based; conditions: single-component fit
Chain of heteromeric Kv7.2/Kv7.3(EEE) channels (O43525 whole entry K462E/K469E/R471E, the tested form may be a part): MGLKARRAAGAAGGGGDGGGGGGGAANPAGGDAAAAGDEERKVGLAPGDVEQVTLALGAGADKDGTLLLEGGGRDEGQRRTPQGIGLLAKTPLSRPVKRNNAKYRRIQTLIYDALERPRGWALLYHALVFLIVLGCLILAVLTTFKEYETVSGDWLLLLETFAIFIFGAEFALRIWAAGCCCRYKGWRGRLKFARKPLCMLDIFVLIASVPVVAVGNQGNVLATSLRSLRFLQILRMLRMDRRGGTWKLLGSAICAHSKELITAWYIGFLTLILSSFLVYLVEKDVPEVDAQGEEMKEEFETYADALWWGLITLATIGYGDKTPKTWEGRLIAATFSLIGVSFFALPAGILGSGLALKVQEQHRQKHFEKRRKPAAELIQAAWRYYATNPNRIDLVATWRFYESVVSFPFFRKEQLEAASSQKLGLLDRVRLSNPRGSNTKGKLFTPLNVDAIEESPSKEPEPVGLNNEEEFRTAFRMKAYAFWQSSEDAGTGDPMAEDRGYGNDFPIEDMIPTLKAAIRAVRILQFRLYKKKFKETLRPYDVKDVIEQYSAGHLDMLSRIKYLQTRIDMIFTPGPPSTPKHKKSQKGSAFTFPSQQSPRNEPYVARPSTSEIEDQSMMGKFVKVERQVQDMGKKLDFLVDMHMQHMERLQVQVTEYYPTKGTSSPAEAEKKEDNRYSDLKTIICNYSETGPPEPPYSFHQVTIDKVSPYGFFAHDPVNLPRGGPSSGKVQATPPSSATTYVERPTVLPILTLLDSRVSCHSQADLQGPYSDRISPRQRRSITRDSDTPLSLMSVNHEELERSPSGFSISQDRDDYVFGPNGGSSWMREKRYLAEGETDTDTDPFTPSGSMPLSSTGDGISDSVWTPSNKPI
Chain of heteromeric Kv7.2/Kv7.3(EEE) channels (O43526 whole entry, the tested form may be a part): as the sequence (O43526 whole entry) above
Summary of the method: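 CHO cells expressing WT Kv7.2 with Kv7.3 […]. Excised inside-out patches were held at 0 mV, 22°C, in 165 mM KCl, 5 mM HEPES, 10 mM EGTA, pH 7.2, with 0.1 µM ATPγS. The PI(4,5)P2 analog was applied in incremental concentrations by fast piezo microperfusion. Popen was taken over the last 20 s and corrected for channel number. n = 8–13 patches.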

Kv7.2/Kv7.3 channels = assay: Activation model fitted to the DiC8-PI; type: cell-based, human
Summary of the method: (§2)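 A binding/gating scheme was fitted to mean inside-out patch Popen–concentration data for the water-soluble PI(4,5)P2 analog: Kv7.2/Kv7.3 from 20–49 patches, Kv7.2/Kv7.3(EEE) from 8–13 patches. The scheme has two pairs of independent high-affinity (K3, Kv7.3) and low-affinity (K2, Kv7.2) sites and three open states (E3, E2, E1). Occupancies follow mass action with microscopic reversibility. Popen is the sum of the open-state occupancies.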

[6] = system: Kv7.2/Kv7.3(EEE) mutant channels; assay: Activation model fitted to the DiC8-PI; type: cell-based
Summary of the method: as §2

homomeric Kv7.2 channels [7] = target: T1, homomeric Kv7.2 channels; conditions: ref Li et al., 2005; cited from earlier work
homomeric Kv7.3 channels = conditions: ref Li et al., 2005; cited from earlier work
[8] = system: coexpressed Kv7.2 and Kv7.3 subunits; conditions: ref Li et al., 2005; cited from earlier work
[9] = system: homomeric Kv7(EEE) channels; conditions: expressed as homomers; ref Hernandez et al., 2008; cited from earlier work
[10] = system: coexpressed Kv7.2 and Kv7.3; conditions: cited from earlier work
[11] = system: concatemeric Kv7.2/Kv7.3 dimer; conditions: ref Hadley et al., 2003; cited from earlier work
[12] = patches with only a single active channel

Chain of heteromeric Kv7.2/7.3 channels (O43525 whole entry, the tested form may be a part): as the sequence (O43525 whole entry K462E/K469E/R471E, the tested form may be a part) above, with E462K, E469K, E471R counted along it
Chain of heteromeric Kv7.2/7.3 channels (O43526 whole entry, the tested form may be a part): as the sequence (O43526 whole entry) above

- Popen(max1) ([1]; component 1, single- and pauci-channel patches, 0 mV): 0.2 ± 0.0073 and ~0.2
- Popen(max2) ([1]; component 2, single- and pauci-channel patches, 0 mV): 0.6 ± 0.0012
- Hill coefficient ([1]; constrained the same for both components, single- and pauci-channel patches): 1.4 ± 0.06 and ~1.4
- Popen at full opening ([1]; higher ligand concentrations, 0 mV): ~0.8
- partial channel opening, % of the maximum Popen ([1]; low concentrations, binding to Kv7.3 subunit): ~25%
- Hill coefficient nH [1, 12]: 1.6 ± 0.36
- Popen(max1) [1, 12]: 0.28 ± 0.045
- Popen(max2) [1, 12]: 0.61 ± 0.0074
- factor between apparent affinities of high- and low-affinity sites ([1]; two-component curves): about 60
- Hill coefficient nH (homomeric Kv7.2 channels [3]): 0.76 ± 0.08
- EC50 (homomeric Kv7.2 channels [3]; 0 mV): 76.2 µM and 76 µM
- Hill coefficient nH [4]: 0.95 ± 0.2
- EC50 ([4]; 0 mV): 3.6 ± 1 µM
- Hill coefficient nH [5]: 1.1 ± 0.1
- EC50 ([5]; maximum Popen undetermined): 265 ± 74 µM
- Kd ([6]; read-out: K3, model 4 free fit): 0.94 µM
SMILES: CCCCCCCC(=O)OC[C@H](COP(=O)(O)O[C@@H]1[C@H](O)[C@H](O)[C@@H](OP(=O)(O)O)[C@H](OP(=O)(O)O)[C@H]1O)OC(=O)CCCCCCC [DiC8-PI(4,5)P2, dioctanoylphosphatidyl-4,5-bisphosphate]
- concentration-response curve compared with K2/3-CHO cells [2]: very similar biphasic
- Po (max) (Kv7.2/Kv7.3 channels; model 4): 0.82
- E1, gating equilibrium constant (Kv7.2/Kv7.3 channels; model 4, all four sites occupied): 4.42 ± 0.61
- E2, gating equilibrium constant (Kv7.2/Kv7.3 channels; model 4, two high- and one low-affinity site occupied): 0.46 ± 0.39
- E3, gating equilibrium constant (Kv7.2/Kv7.3 channels; model 4, two high-affinity sites occupied): 0.26 ± 0.07
- concentration at which Po3 peaks (Kv7.2/Kv7.3 channels; model 4 prediction): around 7 µM
- peak open probability Po3 (only Kv7.3 subunits bound) (Kv7.2/Kv7.3 channels; model 4 prediction, around 7 µM): 0.145
- E1 ([6]; model 4 free fit): 0.89 ± 0.43
- E2 ([6]; model 4 free fit): 0.00
- E3 ([6]; model 4 free fit): 0.04 ± 0.14
- Po (max) ([6]; model 4 free fit): 0.47
- maximum open probability Po3 (both Kv7.3 sites occupied) ([6]; model 4 prediction, at 10 µM): 0.027
- Hill slope (homomeric Kv7.2 channels [7]): 0.97
- EC50 (homomeric Kv7.3 channels): 2.6 µM
- Hill slope (homomeric Kv7.3 channels): 1.33
- EC50 [8]: 40 µM
- fold less sensitive than WT channels [9]: > 100 fold

SMILES: CC[N+](CC)(CC)CC [TEA, tetraethylammonium]
- Hill slope of TEA inhibition ([10]; ref Shapiro et al. [2000]): 0.58
- Hill slope of TEA inhibition ([10]; single binding site equation, ref Hadley et al., 2003): 0.98 ± 0.02
- Hill slope of TEA inhibition [11]: 0.97 ± 0.12
